Results on 3 compounds are retold here after ChEMBL document CHEMBL1671853, “Decrease of atazanavir and lopinavir plasma concentrations in a boosted double human immunodeficiency virus protease inhibitor salvage regimen” (Antimicrob Agents Chemother, 2008).

Data set [1] in a line: AUC in HIV-1 infected patient at 300 mg, po qd coadministered with 100 mg of ritonavir, po qd and NRTI. It counts as ADME, organism-based. To be noted: human, plasma. An outline of the steps: (§1)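 Retrospective steady-state TDM data from HIV-1-infected adults (n = 17 per group, matched for sex, age, ethnicity and body weight), taken after at least 2 weeks on therapy. Plasma sampled before dosing and at 1, 2, 4, 6, 9, 12 and 24 h, with food of approximately 2,500 kJ (21% fat). Drug levels measured by validated LC-MS/MS; parameters from noncompartmental analysis; geometric means (90% CI).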

Data set [2] in a line: Half life in HIV-1 infected patient at 300 mg, po qd coadministered with 100 mg of ritonavir, po qd and NRTI. To be noted: human, in vivo. In kind it is ADME, organism-based. The gist of the method:
as §1

Data set [3] can be described thus: Cmax in HIV-1 infected patient at 300 mg, po qd coadministered with 400 mg, po bid and 100 mg, po bid of Lopinavir and ritonavir respectively. Further details: dose 300 mg, route oral. It counts as ADME, organism-based. The conditions noted are these: human, in vivo. An outline of the steps: as §1
Data set [4] can be described thus: Cmax in HIV-1 infected patient at 300 mg, po qd coadministered with 100 mg of ritonavir, po qd and NRTI. Further details: dose 300 mg, route oral. To be noted: human, in vivo. It counts as ADME, organism-based. The gist of the method:
as §1

The nature of data set [5]: AUC in HIV-1 infected patient at 300 mg, po qd coadministered with 400 mg, po bid and 100 mg, po bid of Lopinavir and ritonavir respectively. It counts as ADME, organism-based. To be noted: human, plasma. The gist of the method:
as §1

Data set [6] is described as follows: Half life in HIV-1 infected patient at 300 mg, po qd coadministered with 400 mg, po bid and 100 mg, po bid of Lopinavir and ritonavir respectively. In kind it is ADME, organism-based. To be noted: human, in vivo. An outline of the steps: as §1
The nature of data set [7]: Oral clearance in HIV-1 infected patient at 300 mg, po qd coadministered with 100 mg of ritonavir, po qd and NRTI. In kind it is ADME, organism-based. To be noted: human, in vivo. The gist of the method: as §1
Data set [8] can be described thus: Apparent oral clearance in HIV-1 infected patient at 300 mg, po qd coadministered with 400 mg, po bid and 100 mg, po bid of Lopinavir and ritonavir respectively. It counts as ADME, organism-based. To be noted: human, in vivo. The gist of the method:
as §1

Data set [9] in a line: Half life in HIV-1 infected patient at 400 mg, po bid coadministered with 100 mg, po bid of ritonavir and NRTI. It counts as ADME, organism-based. To be noted: human, in vivo. The gist of the method:
(§2)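 HIV-1-infected adults on LPV-RTV gel capsules plus NRTI (n = 17, matched pairs) at steady state after at least 2 weeks of therapy, under a standardized routine TDM protocol with food of approximately 2,500 kJ (21% fat). Plasma sampled predose and at 1, 2, 4, 6, 9 and 12 h. Concentrations by validated LC-MS/MS; noncompartmental parameters given as geometric means (90% CI).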

A short description of data set [10]: Apparent oral clearance in HIV-1 infected patient at 400 mg, po bid coadministered with 100 mg, po bid of ritonavir and 300 mg, po qd of atazanavir. In kind it is ADME, organism-based. The conditions noted are these: human, in vivo. An outline of the steps: as §1
Data set [11] can be described thus: Half life in HIV-1 infected patient at 400 mg, po bid coadministered with 100 mg, po bid of ritonavir and 300 mg, po qd of atazanavir. It counts as ADME, organism-based. To be noted: human, in vivo. The gist of the method:
as §1

A short description of data set [12]: Apparent oral clearance in HIV-1 infected patient at 400 mg, po bid coadministered with 100 mg, po bid of ritonavir with NRTI. It counts as ADME, organism-based. The conditions noted are these: human, in vivo. An outline of the steps: as §2
Data set [13] is described as follows: AUC in HIV-1 infected patient at 400 mg, po bid coadministered with 100 mg, po bid of ritonavir and NRTI. In kind it is ADME, organism-based. The conditions noted are these: human, plasma. An outline of the steps: as §2
Data set [14] is described as follows: AUC in HIV-1 infected patient at 400 mg, po bid coadministered with 100 mg, po bid of ritonavir and 300 mg, po qd of atazanavir. To be noted: human, plasma. It counts as ADME, organism-based. An outline of the steps: as §1
A short description of data set [15]: Cmax in HIV-1 infected patient at 400 mg, po bid coadministered with 100 mg, po bid of ritonavir and NRTI. It counts as ADME, organism-based. Further details: dose 400 mg, route oral. The conditions noted are these: human, in vivo. The gist of the method: as §2
A short description of data set [16]: Cmax in HIV-1 infected patient at 400 mg, po bid coadministered with 100 mg, po bid of ritonavir and 300 mg, po qd of atazanavir. On the set-up: dose 400 mg, route oral. In kind it is ADME, organism-based. The conditions noted are these: human, in vivo. An outline of the steps:
as §1

The nature of data set [17]: Half life in HIV-1 infected patient at 100 mg, po bid coadministered with 400 mg, po bid of Lopinavir and NRTI. To be noted: human, in vivo.
Data set [18] can be described thus: Cmax in HIV-1 infected patient at 100 mg, po bid coadministered with 400 mg, po bid of Lopinavir and NRTI. In kind it is ADME, organism-based. Further details: dose 100 mg, route oral. To be noted: human, in vivo. The gist of the method: as §2
Data set [19] in a line: AUC in HIV-1 infected patient at 100 mg, po bid coadministered with 400 mg, po bid of Lopinavir and 300 mg, po qd of atazanavir. In kind it is ADME, organism-based. The conditions noted are these: human, plasma. An outline of the steps:
as §1

Data set [20] relates to Homo sapiens. The experiment in a line: Apparent oral clearance in HIV-1 infected patient at 100 mg, po qd coadministered with 300 mg, po qd of atazanavir and NRTI. To be noted: in vivo.
The subject of data set [21] is Homo sapiens. The experiment in a line: Apparent oral clearance in HIV-1 infected patient at 100 mg, po bid coadministered with 400 mg, po bid of Lopinavir and NRTI. To be noted: in vivo. It counts as ADME, organism-based. The gist of the method: as §2
Data set [22] in a line: Cmax in HIV-1 infected patient at 100 mg, po qd coadministered with 300 mg, po qd of atazanavir and NRTI. To be noted: human, in vivo.
Data set [23] in a line: Half life in HIV-1 infected patient at 100 mg, po bid coadministered with 300 mg, po qd of atazanavir and NRTI. To be noted: human, in vivo.
A short description of data set [24]: AUC in HIV-1 infected patient at 100 mg, po qd coadministered with 300 mg, po qd of atazanavir and NRTI. The conditions noted are these: human, plasma.
The nature of data set [25]: AUC in HIV-1 infected patient at 100 mg, po bid coadministered with 400 mg, po bid of Lopinavir and NRTI. To be noted: human, plasma. It counts as ADME, organism-based. The gist of the method:
as §2

Data set [26] can be described thus: Cmax in HIV-1 infected patient at 100 mg, po bid coadministered with 400 mg, po bid of Lopinavir and 300 mg, po qd of atazanavir. It counts as ADME, organism-based. Further details: dose 100 mg, route oral. The conditions noted are these: human, in vivo. The gist of the method:
as §1

The AUC is the area under the concentration-time curve, a measure of exposure. By half-life is commonly meant the time in which the quantity being followed falls by half. The Cmax is the highest concentration seen after dosing. As a reminder, the CL/F is clearance divided by bioavailability, as obtained after extravascular dosing. Take `COC(=O)N[C@H](C(=O)N[C@@H](Cc1ccccc1)[C@@H](O)CN(Cc1ccc(-c2ccccn2)cc1)NC(=O)[C@@H](NC(=O)OC)C(C)(C)C)C(C)(C)C` [ATAZANAVIR]: the values for the AUC in [1] and in data set [5] were 30300 ng·h/mL and 26400 ng·h/mL, respectively. For the same compound, the figures for the half-life in data set [2] and in data set [6] were 7.21 h and 7.79 h, respectively. Also, the Cmax in data set [3] is 2260 ng/mL; in [4], 2740 ng/mL. For the same compound, the figures for the CL/F in data set [7] and in data set [8] were 154 mL/min and 185 mL/min, respectively.

As for `Cc1cccc(C)c1OCC(=O)N[C@@H](Cc1ccccc1)[C@@H](O)C[C@H](Cc1ccccc1)NC(=O)[C@H](C(C)C)N1CCCNC1=O` [LOPINAVIR], the half-life is 8.21 h in data set [9] and 6.56 h in data set [11]. Also, the figures for the CL/F in data set [10] and in [12] were 133 mL/min and 99 mL/min, respectively. Besides, the AUC is 59700 ng·h/mL in data set [13] and 48500 ng·h/mL in data set [14]. Also, the Cmax in data set [15] came to 6850 ng/mL; in [16], 5250 ng/mL.

Turning to `CC(C)c1nc(CN(C)C(=O)N[C@H](C(=O)N[C@@H](Cc2ccccc2)C[C@H](O)[C@H](Cc2ccccc2)NC(=O)OCc2cncs2)C(C)C)cs1` [RITONAVIR], the half-life is 4.03 h in [17] and 4.58 h in data set [23]. In addition, the Cmax is 525 ng/mL in data set [18], 869 ng/mL in data set [22] and 468 ng/mL in data set [26]. The AUC came out at 3290 ng·h/mL in [19], 7770 ng·h/mL in data set [24] and 3580 ng·h/mL in [25]. Moreover, the CL/F in data set [20] worked out at 199 mL/min; in [21] it was 440 mL/min.
